Assays:
DU-145 = assay: Cytotoxicity against human DU145 cells after 48 hrs by SRB assay; format: functional, cell-based; settings: Homo sapiens, DU-145, 48 h; for GI50: read-out: GI50; for CC50: read-out: LC50 (the source's name)
In short: (§1)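 Cells grown in RPMI 1640 with 10% FBS and penicillin/streptomycin at 37 °C and 5% CO₂, trypsinized, then seeded at 5 × 10³/well. After 18 h drug-free attachment, samples in DMSO/EtOH/PBS (0.5:0.5:99) were added for 48 h continuous exposure. Cells were fixed with cold TCA (1 h, 4 °C) and stained with SRB (10 min). Tris-solubilized stain read at 490 nm. Triplicate wells, mean ± SD; GI₅₀ derived.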

LNCaP = assay: Cytotoxicity against human LNcaP cells after 48 hrs by SRB assay; format: functional; settings: for CC50: read-out: LC50 (the source's name); in short: as §1
[1] = Cytotoxicity against human IGROV cells after 48 hrs by SRB assay; format: functional; settings: for CC50: read-out: LC50 (the source's name); in short: as §1
[2] = Cytotoxicity against human IGROV-ET cells after 48 hrs by SRB assay; format: functional; settings: for CC50: read-out: LC50 (the source's name); in short: as §1
SK-MEL-28 = assay: Cytotoxicity against human SK-MEL-28 cells after 48 hrs by SRB assay; format: functional, cell-based; settings: Homo sapiens, SK-MEL-28, 48 h; for GI50: read-out: GI50; for CC50: read-out: LC50 (the source's name); in short: as §1
A549 = assay: Cytotoxicity against human A549 cells after 48 hrs by SRB assay; format: functional, cell-based; settings: Homo sapiens, A549, 48 h; for GI50: read-out: GI50; in short: as §1
K562 = assay: Cytotoxicity against human K562 cells after 48 hrs by SRB assay; format: functional; settings: K562, 48 h; for CC50: read-out: LC50 (the source's name); in short: as §1
PANC-1 = assay: Cytotoxicity against human PANC1 cells after 48 hrs by SRB assay; format: functional; settings: PANC-1, 48 h; for CC50: read-out: LC50 (the source's name); in short: as §1
HT-29 = assay: Cytotoxicity against human HT29 cells after 48 hrs by SRB assay; format: functional, cell-based; settings: Homo sapiens, HT-29, 48 h; for CC50: read-out: LC50 (the source's name); in short: as §1
LoVo [3] = assay: Cytotoxicity against human LoVo cells after 48 hrs by SRB assay; format: functional; settings: for CC50: read-out: LC50 (the source's name)
LoVo [4] = assay: Cytotoxicity against human doxorubicin resistant LoVo cells after 48 hrs by SRB assay; format: functional; settings: for CC50: read-out: LC50 (the source's name); in short: as §1
HeLa = assay: Cytotoxicity against human HeLa cells after 48 hrs by SRB assay; format: functional; settings: read-out: LC50 (the source's name); in short: as §1
[5] = Cytotoxicity against human HeLa-APL cells after 48 hrs by SRB assay; format: functional; in short: as §1

| Compound | TGI (DU-145) [nM] | CC50 (DU-145) [nM] | CC50 (LNCaP) [nM] | CC50 [1] [nM] | GI50 [2] [nM] | GI50 ([2]; read-out: GI50) [nM] | CC50 [2] [nM] | TGI (SK-MEL-28) [nM] | GI50 (SK-MEL-28) [nM] | CC50 (SK-MEL-28) [nM] | LC50 (A549) [nM] | CC50 (K562) [nM] | CC50 (PANC-1) [nM] | CC50 (HT-29) [nM] | CC50 (LoVo [3]) [nM] | GI50 (LoVo [4]) [nM] | TGI (LoVo [4]) [nM] | CC50 (LoVo [4]) [nM] | CC50 (HeLa) [nM] | LC50 (concentration giving 50% net cell kill) [5] [nM] | further results |
| --- | --- | --- | --- | --- | --- | --- | --- | --- | --- | --- | --- | --- | --- | --- | --- | --- | --- | --- | --- | --- | --- |
| C/C=C1\NC(=O)[C@H](Cc2ccccc2)NC(=O)[C@@H](C(C)C)NC(=O)[C@@H]([C@H](C)CC)NC(=O)[C@H](NC(=O)[C@H](NC(=O)[C@H](CCCN)NC(=O)[C@H]2CCCN2C(=O)[C@H](NC(=O)[C@@H](NC(=O)[C@@H](NC(=O)[C@@H](CC(C)C)NC(=O)CCCC(C)C)[C@@H](C)O)C(C)C)C(C)C)[C@H](C)CC)[C@H](C)OC(=O)[C@H](C(C)C)NC1=O | 1070 | 889 | 1130 | 5640 | 298 | 1310 | 365 | 1070 | 1090 | 1060 | 1080 | 2180 | 2790 | 509 | 856 | 325 | 329 | 3370 | 955 | 948 | GI50 (DU-145): 1340 nM; GI50 (LNCaP): 1790 nM; TGI (LNCaP): 2550 nM; GI50 [1]: 845 nM; GI50 ([1]; read-out: GI50): 1050 nM; GI50 (K562): 2720 nM; TGI (K562): 2430 nM; GI50 (PANC-1): 2910 nM; TGI (PANC-1): 5.21 µM; GI50 (HT-29): 661 nM; TGI (HT-29): 728 nM; GI50 (LoVo [3]): 608 nM; TGI (LoVo [3]): 842 nM; GI50 [5]: 1000 nM; TGI [5]: 1460 nM |
| C/C=C1\NC(=O)[C@H](Cc2ccccc2)NC(=O)[C@@H](C(C)C)NC(=O)[C@@H]([C@@H](C)CC)NC(=O)[C@H](NC(=O)[C@H](NC(=O)[C@H](CCCN)NC(=O)[C@H]2CCCN2C(=O)[C@H](NC(=O)[C@@H](NC(=O)[C@@H](NC(=O)[C@H](NC(=O)CCCC(C)C)[C@@H](C)O)[C@@H](C)O)C(C)C)C(C)C)[C@@H](C)CC)[C@@H](C)OC(=O)[C@H](C(C)C)NC1=O | 1150 | 9290 | 1140 | 582 | 231 | 1000 | 257 | 1160 | 1220 | 1100 | 1030 | 2370 | 2810 | 575 | 896 | 325 | 327 | 331 | 1020 | 977 | GI50 (DU-145): 1470 nM; GI50 (LNCaP): 1950 nM; TGI (LNCaP): 2580 nM; GI50 [1]: 909 nM; GI50 ([1]; read-out: GI50): 1170 nM; TGI (A549): 1260 nM; GI50 (A549): 1550 nM; GI50 (PANC-1): 3910 nM; TGI (PANC-1): 5.26 µM; GI50 (HT-29): 1060 nM; TGI (HT-29): 886 nM; GI50 (LoVo [3]): 367 nM; TGI (LoVo [3]): 727 nM; GI50 [5]: 1040 nM; TGI [5]: 1520 nM |
| C/C=C1\NC(=O)[C@H](Cc2ccccc2)NC(=O)[C@@H](C(C)C)NC(=O)[C@@H]([C@H](C)CC)NC(=O)[C@H](NC(=O)[C@H](NC(=O)[C@H](CCCN)NC(=O)[C@H]2CCCN2C(=O)[C@H](NC(=O)[C@@H](NC(=O)[C@@H](NC(=O)[C@H]2CCCN2C(=O)CCCC(C)C)[C@@H](C)O)C(C)C)C(C)C)[C@H](C)CC)[C@H](C)OC(=O)[C@H](C(C)C)NC1=O | – | 1160 | 1060 | 768 | 608 | 4700 | 426 | 1240 | 1050 | 1140 | 1240 | 1800 | 2820 | 1140 | 1500 | 3510 | 3370 | 3270 | 1090 | 1010 | GI50 (LNCaP): 1160 nM; TGI (LNCaP): 1110 nM; GI50 (K562): 1310 nM; TGI (K562): 1530 nM; GI50 (PANC-1): 2750 nM; TGI (PANC-1): 3.8 µM; GI50 [5]: 1180 nM; TGI [5]: 1650 nM |
| C/C=C1\NC(=O)[C@H](Cc2ccccc2)NC(=O)[C@@H](C(C)C)NC(=O)[C@@H]([C@H](C)CC)NC(=O)[C@H](NC(=O)[C@H](NC(=O)[C@H](CCCN)NC(=O)[C@H]2Cc3ccccc3CN2C(=O)[C@H](NC(=O)[C@@H](NC(=O)[C@@H](NC(=O)[C@H](NC(=O)CC[C@@H](C)CC)C(C)C)[C@@H](C)O)C(C)C)C(C)C)[C@H](C)CC)[C@H](C)OC(=O)[C@H](C(C)C)NC1=O | 2280 | 1370 | 1510 | 464 | 779 | 1060 | 527 | 3110 | 3630 | 1560 | 6500 | 2100 | 1950 | 426 | 685 | 2290 | 2490 | 1740 | 1050 | 947 | GI50 (DU-145): 2390 nM; GI50 [1]: 806 nM; GI50 ([1]; read-out: GI50): 1520 nM; TGI (A549): 1540 nM; GI50 (A549): 1430 nM; GI50 (LoVo [3]): 2620 nM; TGI (LoVo [3]): 2540 nM |

From ChEMBL document CHEMBL1156597, “Structure-activity relationship of kahalalide F synthetic analogues” (J Med Chem, 2008)
